ChEMBL document CHEMBL2021920, “Design, synthesis and biological evaluation of thiazole- and indole-based derivatives for the treatment of type II diabetes” (Eur J Med Chem, 2012)
Each block holds one compound with its values, some of them ahead of it. Active and inactive are the calls of the source. The calls are words filed in the database; no cut-off is given here.

Key:
RAW264.7 = assay: Inhibition of LPS-stimulated TNFalpha production in mouse RAW264.7 cells at […] dosed simultaneously with LPS measured 24 hrs post dose by ELISA; format: functional
Outline: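 RAW 264.7 macrophages were seeded and grown for 24 h. Test agents were then added together with LPS, and cells were incubated for a further 24 h before TNF-α output was determined. Results are expressed as percent inhibition.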

Mus musculus [1] = assay: Antidiabetic effect in high-fat diet fed C57BL/6J mouse obesity model assessed as weight gain incidence at 50 mg/kg, po dosed once daily measured after 8 weeks relative to untreated control; format: functional
Outline: (§1)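 C57BL/6J animals were kept on a 60% fat diet, or on normal food, for 8 weeks. High-fat groups were dosed orally at 50 mg/kg once daily (suspension in Tween 80/5% saline) or given vehicle, n = 8 per group. Body weight and food intake were followed over the study period.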

Mus musculus [2] = assay: Effect on food intake in high-fat diet fed C57BL/6J mouse obesity model at 50 mg/kg, po dosed once daily measured after 8 weeks relative to untreated control; format: functional, organism-based; design: dose 50 mg/kg; outline: as §1
Mus musculus [3] = assay: Antidiabetic effect in high-fat diet fed C57BL/6J mouse obesity model assessed as reduction in blood glucose at 50 mg/kg, po dosed once daily measured after 8 weeks relative to untreated control; format: functional, organism-based; design: dose 50 mg/kg
Outline: (§2)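 Obese C57BL/6J animals on a 60% fat diet were given 50 mg/kg orally each day (suspension in Tween 80/5% saline) or vehicle, n = 8 per group. After 8 weeks, heart blood was taken under anaesthesia and spun at 5,000 g for 15 min at 4 °C. Plasma glucose, TG, TC and ALT were measured on a biochemistry analyzer.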

Mus musculus [4] = assay: Antidiabetic effect in high-fat diet fed C57BL/6J mouse obesity model assessed as reduction in plasma triglyceride level at 50 mg/kg, po dosed once daily measured after 8 weeks relative to untreated control; format: functional; settings: 1344 h; outline: as §2
Mus musculus [5] = assay: Antidiabetic effect in high-fat diet fed C57BL/6J mouse obesity model assessed as reduction in plasma total cholesterol level at 50 mg/kg, po dosed once daily measured after 8 weeks relative to untreated control; format: functional; settings: 1344 h; outline: as §2
Mus musculus [6] = assay: Antidiabetic effect in high-fat diet fed C57BL/6J mouse obesity model assessed as reduction in plasma alanine aminotransferase level at 50 mg/kg, po dosed once daily measured after 8 weeks relative to untreated control; format: functional; settings: 1344 h; outline: as §2
Mus musculus [7] = assay: Antidiabetic effect in high-fat diet fed C57BL/6J mouse obesity model assessed as improvement in glucose metabolism level at 50 mg/kg, po dosed once daily measured after 8 weeks by glucose tolerance test; format: functional, organism-based; design: dose 50 mg/kg
Outline: (§3)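 Diet-induced obese C57BL/6J animals were fed a 60% fat diet for 8 weeks, then dosed orally with 50 mg/kg daily (suspension in Tween 80 and 5% saline) or vehicle, n = 8 per group. After a 12 h fast they received either an oral glucose load of 0.5 g/kg (5% glucose) or ip insulin at 2 U/Kg in saline. Blood glucose was read by glucose meter at 0, 15, 30, 60, 90 and 120 min.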

Mus musculus [8] = assay: Antidiabetic effect in high-fat diet fed C57BL/6J mouse obesity model assessed as increase in insulin sensitivity level at 50 mg/kg, po dosed once daily measured after 8 weeks by insulin tolerance test; format: functional, organism-based; design: dose 50 mg/kg; outline: as §3
Mus musculus [9] = assay: Antidiabetic effect in high-fat diet fed C57BL/6J mouse obesity model assessed as reduction in liver fat deposition at 50 mg/kg, po dosed once daily measured after 8 weeks by H&E staining; format: functional, organism-based; design: dose 50 mg/kg
Outline: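 Livers came from high-fat-fed C57BL/6J animals that had 8 weeks of daily oral dosing at 50 mg/kg or vehicle. Tissue was fixed in 4% buffered formalin, embedded in paraffin or OCT, and serially sectioned. Sections were stained with H&E to assess fat deposition.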

[10] = target: Fatty acid-binding protein, adipocyte (Mus musculus) (UniProt P04117); assay: Inhibition of mouse ap2 by fluorescent 1,8-anilino-8-naphthalene sulfonate assay; settings: read-out: Ki(app)
Fatty acid-binding protein, adipocyte (Mus musculus), sequence (P04117 whole entry, looked up): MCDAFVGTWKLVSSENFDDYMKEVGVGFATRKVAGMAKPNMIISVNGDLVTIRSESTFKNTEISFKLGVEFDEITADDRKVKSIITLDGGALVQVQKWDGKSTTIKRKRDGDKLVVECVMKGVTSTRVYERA

SMILES: O=C(O)/C=C/c1cn(Cc2ccc([N+](=O)[O-])cc2)c2ccccc12
inhibition (INH) (RAW264.7): 32.34%

SMILES: O=C(O)/C=C/c1cn(Cc2cccc(F)c2)c2ccccc12
inhibition (INH) (RAW264.7): 36.36%

SMILES: N#Cc1ccc(Cn2cc(/C=C/C(=O)O)c3ccccc32)cc1
inhibition (INH) (RAW264.7): 31.46%

SMILES: O=C(O)CSCC(=O)Nc1nc(-c2ccc(F)cc2)cs1
inhibition (INH) (RAW264.7): 18.19%

SMILES: O=C(O)CCC(=O)Nc1nc(-c2ccc(C(F)(F)F)cc2)cs1
inhibition (INH) (RAW264.7): 12.15%

Ki [10]: 33 nM
SMILES: O=C(O)/C=C/c1cn(Cc2ccccc2F)c2ccccc12
inhibition (INH) (RAW264.7): 95.47% | Activity (Mus musculus [1]): 21.18% | Activity (Mus musculus [2]): inactive | Activity (Mus musculus [3]): Active | inhibition in vivo at 50 mg/kg (Mus musculus [4]): 27.1% | inhibition in vivo at 50 mg/kg (Mus musculus [5]): 38.5% | inhibition in vivo at 50 mg/kg (Mus musculus [6]): 26.7% | Activity (Mus musculus [7]): Active | Activity (Mus musculus [8]): Active | Activity (Mus musculus [9]): Active

SMILES: O=C(O)CCC(=O)Nc1nc(-c2ccc(Cl)c(Cl)c2)cs1
inhibition (INH) (RAW264.7): 12.38%

SMILES: O=C(O)/C=C/c1cn(Cc2ccc(F)cc2)c2ccccc12
inhibition (INH) (RAW264.7): 86.78%

SMILES: Cc1ccc(-c2csc(NC(=O)CCC(=O)O)n2)cc1
inhibition (INH) (RAW264.7): 36.67%

SMILES: O=C(O)CCC(=O)Nc1nc(-c2ccc(F)cc2)cs1
inhibition (INH) (RAW264.7): 27.24%

SMILES: O=C(O)CCC(=O)Nc1nc(-c2ccc(F)c(F)c2)cs1
inhibition (INH) (RAW264.7): 92.45%

SMILES: COc1ccc2c(c1)c(/C=C/C(=O)O)cn2Cc1cccc(F)c1
inhibition (RAW264.7): inactive

SMILES: Cc1ccc(Cn2cc(/C=C/C(=O)O)c3ccccc32)cc1
inhibition (INH) (RAW264.7): 66.56%

SMILES: O=C(O)Cc1cn(Cc2ccccc2F)c2ccccc12
inhibition (INH) (RAW264.7): 24.72%

SMILES: Cc1ccccc1Cn1cc(CC(=O)O)c2ccccc21
inhibition (INH) (RAW264.7): 14.29%

SMILES: Cc1ccc2c(c1)c(/C=C/C(=O)O)cn2Cc1ccccc1F
inhibition (INH) (RAW264.7): 11.18%

SMILES: Cc1c(/C=C/C(=O)O)c2ccccc2n1Cc1cccc(F)c1
inhibition (RAW264.7): inactive

SMILES: Cc1sc(NC(=O)CCC(=O)O)nc1-c1ccc(Cl)cc1
inhibition (INH) (RAW264.7): 27.14%

SMILES: O=C(O)Cc1cn(Cc2cccc(F)c2)c2ccccc12
inhibition (RAW264.7): inactive

SMILES: Cc1ccccc1Cn1cc(/C=C/C(=O)O)c2ccccc21
inhibition (RAW264.7): inactive

SMILES: COc1ccc2c(c1)c(/C=C/C(=O)O)cn2Cc1ccc(F)cc1
inhibition (INH) (RAW264.7): 94.28%

SMILES: O=C(O)CCC(=O)Nc1nc(-c2ccccc2Cl)cs1
inhibition (INH) (RAW264.7): 8.56%

SMILES: O=C(O)CCC(=O)Nc1nc(-c2ccc3ccccc3c2)cs1
inhibition (INH) (RAW264.7): 58.75%

SMILES: O=C(O)CCC(=O)Nc1nc(-c2ccc(Cl)cc2)cs1
inhibition (INH) (RAW264.7): 41.22%

SMILES: O=C(O)CSCC(=O)Nc1nc(-c2ccc(Cl)cc2)cs1
inhibition (INH) (RAW264.7): 23.45%

SMILES: O=C(O)Cc1cn(Cc2ccccc2)c2ccccc12
inhibition (INH) (RAW264.7): 52.17%

SMILES: CCc1c(-c2ccccc2)c(-c2ccccc2)nn1-c1ccccc1-c1cccc(OCC(=O)O)c1
inhibition (INH) (RAW264.7): 85.13%

SMILES: O=C(O)CSCC(=O)Nc1nc(-c2ccc([N+](=O)[O-])cc2)cs1
inhibition (INH) (RAW264.7): 43.24%

SMILES: CC(C)c1ccc(Cn2cc(/C=C/C(=O)O)c3ccccc32)cc1
inhibition (INH) (RAW264.7): 92.24%

SMILES: Cc1c(/C=C/C(=O)O)c2ccccc2n1Cc1ccccc1F
inhibition (INH) (RAW264.7): 93.27%

SMILES: O=C(O)/C=C/c1cn(Cc2ccccc2)c2ccccc12
inhibition (INH) (RAW264.7): 18.17%

SMILES: O=C(O)CCC(=O)Nc1nc(-c2ccc(Cl)cc2Cl)cs1
inhibition (INH) (RAW264.7): 35.15%

SMILES: COc1ccc2c(c1)c(/C=C/C(=O)O)cn2Cc1ccccc1F
inhibition (INH) (RAW264.7): 86.67%

SMILES: O=C(O)Cc1cn(Cc2ccc(F)cc2)c2ccccc12
inhibition (INH) (RAW264.7): 92.24%

SMILES: O=C(O)CSCC(=O)Nc1nc(-c2ccc(C(F)(F)F)cc2)cs1
inhibition (INH) (RAW264.7): 37.26%

SMILES: O=C(O)/C=C/c1cn(Cc2cccc3ccccc23)c2ccccc12
inhibition (INH) (RAW264.7): 93.28%

SMILES: Cc1sc(NC(=O)CCC(=O)O)nc1-c1ccccc1
inhibition (INH) (RAW264.7): 25.23%

SMILES: Cc1ccc2c(c1)c(/C=C/C(=O)O)cn2Cc1cccc(F)c1
inhibition (RAW264.7): inactive

SMILES: CC(C)(C)c1ccc(Cn2cc(/C=C/C(=O)O)c3ccccc32)cc1
inhibition (INH) (RAW264.7): 50.18%

SMILES: COc1ccc(-c2csc(NC(=O)CCC(=O)O)n2)cc1
inhibition (RAW264.7): inactive
